PfG6PD inh = PfG6PD (Plasmodium falciparum) enzyme inhibition. 350,000 tested, 0.78% active. inhibition, % at 20 µM. PfGluPho enzyme, NADPH resazurin-diaphorase fluorescence. AID 504690;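 active means inhibition reaching at least a set limit at 20 µM in the primary screen, cut at about 59% in these data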
Diaphorase inh = diaphorase inhibition or chemical oxidation counter-screen. diaphorase resazurin-to-resorufin fluorescence, NADH, 16 min; bacterial (C. kluyveri) enzyme, not human. inhibition, % at 20 µM. 190,000 tested, 0.69% active;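 active means primary screen inhibition at 20 µM above a set limit, cut at about 50% in these data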
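controls = No-NADH positive control and DMSO neutral control | system = Clostridium kluyveri diaphorase enzyme | timing = reaction incubation of 16 min at room temperature | signal = resorufin fluorescence 544/590 nm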
TbHK1 inh = T. brucei hexokinase 1 inhibition | recombinant TbHK1, G6PDH-coupled NADH A340 | inhibition, % at 10 µM | 220,000 tested, 0.11% active | AID 1430;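 active means inhibition of 50% or more in the single-dose primary screen; inactive means inhibition below 50%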
G6PDH CS = inhibits Leuconostoc G6PDH, flagging false hits in G6PDH-based assays; Purified L. mesenteroides G6PDH, diaphorase/resazurin coupled fluorescence, 45 min; inhibition, % at 5 µM; 200,000 tested, 0.12% active; in the data active means inhibition above about 50%
HKDC1 inh = HKDC1 (human) hexokinase inhibition; recombinant HKDC1, G6PDH/diaphorase resazurin coupled fluorescence; inhibition, % at 20 µM; 340,000 tested, 0.16% active; AID 493160;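 active means inhibition above about 35% when tested at 20 µM, limit read from the data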
Target sequence (Q2TB90 whole entry, looked up): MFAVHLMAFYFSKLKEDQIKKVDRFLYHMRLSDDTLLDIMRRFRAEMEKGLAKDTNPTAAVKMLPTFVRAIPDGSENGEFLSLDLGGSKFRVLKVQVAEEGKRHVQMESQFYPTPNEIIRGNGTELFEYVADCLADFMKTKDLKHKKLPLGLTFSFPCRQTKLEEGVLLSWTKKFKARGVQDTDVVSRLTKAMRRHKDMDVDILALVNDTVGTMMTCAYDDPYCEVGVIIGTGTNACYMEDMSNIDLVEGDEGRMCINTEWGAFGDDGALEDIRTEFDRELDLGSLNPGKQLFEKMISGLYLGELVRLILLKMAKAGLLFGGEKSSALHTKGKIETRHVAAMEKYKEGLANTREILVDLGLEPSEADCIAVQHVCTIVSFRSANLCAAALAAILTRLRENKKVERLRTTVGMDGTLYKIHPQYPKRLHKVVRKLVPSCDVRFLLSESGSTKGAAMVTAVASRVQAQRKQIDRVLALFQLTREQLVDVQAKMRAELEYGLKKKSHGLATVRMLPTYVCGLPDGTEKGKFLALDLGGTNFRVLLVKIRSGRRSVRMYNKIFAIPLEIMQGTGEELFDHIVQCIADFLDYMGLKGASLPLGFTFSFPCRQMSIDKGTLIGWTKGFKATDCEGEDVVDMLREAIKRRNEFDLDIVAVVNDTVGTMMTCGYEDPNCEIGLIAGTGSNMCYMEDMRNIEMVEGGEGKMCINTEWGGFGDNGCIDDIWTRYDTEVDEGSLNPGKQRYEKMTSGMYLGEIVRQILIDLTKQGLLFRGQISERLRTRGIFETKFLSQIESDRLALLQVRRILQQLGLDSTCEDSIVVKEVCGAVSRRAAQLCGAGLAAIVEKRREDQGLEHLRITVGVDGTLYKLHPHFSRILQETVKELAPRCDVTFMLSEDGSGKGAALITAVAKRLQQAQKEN
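Assay system: recombinant HKDC1 hexokinase; detection: coupled resazurin fluorescence, excitation 525 nm, emission 613 nm; benchmarks: DMSO-plus-enzyme-mix negative control, buffer-substituted positive control; compound dosing: single 20 µM dose; schedule: 90 min at room temperature in dark; also added: glucose plus 1 mM ATP as hexokinase substrates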
PfGluPho conf = PfG6PD inhibition, single-dose confirmed | shares compounds with PfG6PD inh | recombinant PfGluPho, NADPH-diaphorase-resazurin fluorescence | inhibition, % at 20 µM | 2,400 tested, 34% active;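 active means inhibition of at least 50% at 20 µM in any single replicate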
Diaphorase 10uM = counter-screen for P. falciparum G6PD inhibitors: diaphorase inhibitors, oxidizers; diaphorase-coupled resazurin reduction, fluorescence, NADPH 10 uM; 820 tested, 39% active; inhibition, % at 20 µM; AID 504862; shares compounds with PfG6PD inh;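 active means average inhibition reaching 50% or more with the compound at 20 µM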;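 further: resorufin red fluorescence formed as diaphorase reduces resazurin using NADPH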
Diaphorase 30uM = inhibits diaphorase or oxidizes, flagging false PfG6PD hits; shares compounds with PfG6PD inh; Diaphorase/resazurin coupled assay, resorufin fluorescence, 30 uM NADPH; inhibition, % at 20 µM; 820 tested, 29% active;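 active means inhibition averaging 50% or more, tested at 20 µM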
Large screens that a line does not name were inactive (follow-up assays come after a bar, where shown). Compounds with a hit are over-represented: about 1.2% of the library has one in this group of screens.

CN(C)c1ccc(C(=S)N2CCN(Cc3ccccc3)CC2)cc1	PfG6PD inh 69 | PfGluPho conf inactive
COc1cc(CNc2ccc3[nH]c(=O)[nH]c3c2)ccc1OCc1ccc(F)cc1	PfG6PD inh 66 (no result: Diaphorase inh, TbHK1 inh, G6PDH CS) | PfGluPho conf inactive
CN=c1nc(-c2ccccc2)n(-c2ccccc2)s1	PfG6PD inh 121 (no result: Diaphorase inh, TbHK1 inh, G6PDH CS) | PfGluPho conf 111 | Diaphorase 10uM inactive | Diaphorase 30uM inactive
CCOc1ccc(-n2c(=S)sc3c(=O)n(-c4ccccc4)c(SC)nc32)cc1	none (no result: Diaphorase inh, TbHK1 inh, G6PDH CS)
C=CCOc1ccc(CNc2ccc3[nH]c(=O)[nH]c3c2)cc1OC	PfG6PD inh 85, Diaphorase inh 94 | PfGluPho conf 66 | Diaphorase 10uM inactive | Diaphorase 30uM inactive
CC1=CC(=Nc2c(C)n(C)n(-c3ccccc3)c2=O)C=C(C)C1=O	PfG6PD inh 72, Diaphorase inh 70 | PfGluPho conf 57 | Diaphorase 10uM 64 | Diaphorase 30uM 69
O=C(NC1CC1)c1ccc(NC(=O)C2CCCCC2)cc1	none (no result: Diaphorase inh, TbHK1 inh, G6PDH CS)
COc1cccc(C2=NOC(C(=O)Nc3ccc4c(c3)OCO4)C2)c1OC (stereo not drawn)	none (no result: Diaphorase inh, TbHK1 inh, G6PDH CS)
CCCCn1c(SC(C)C(=O)c2ccc(OC)cc2)nc2cc(S(N)(=O)=O)ccc21 (stereo not drawn)	none
Cc1c(/C=C/C(=O)c2ccc(Cl)s2)cnn1C	PfG6PD inh 60 | PfGluPho conf 52 | Diaphorase 10uM 63 | Diaphorase 30uM inactive
COc1ccccc1-n1c(=S)[nH]c2c(sc(=S)n2-c2ccccc2)c1=O	PfG6PD inh 63 | PfGluPho conf inactive
C=C(CN(C)C)C(=O)c1cc(C)ccc1C	PfG6PD inh 79 (no result: Diaphorase inh, TbHK1 inh, G6PDH CS) | PfGluPho conf inactive
COc1cc(C(=O)NC(=S)Nc2cccc(-c3cc4ccccc4oc3=O)c2)cc(OC)c1OC	none
O=C(COC(=O)c1ccccc1C(=O)c1ccccc1)NCc1ccc(F)cc1	none
Nc1c(C(=O)Nc2ccc(Cl)c(C(=O)O)c2)sc2nc3c(cc12)CCCC3	PfG6PD inh 59 (no result: Diaphorase inh, TbHK1 inh, G6PDH CS) | PfGluPho conf inactive
O=C(CN1C(=O)NC2(CCCC2)C1=O)Nc1cc(Cl)ccc1N1CCOCC1	none (no result: Diaphorase inh, TbHK1 inh, G6PDH CS)
O=c1ccn(-c2cccc(C(F)(F)F)c2)nc1-c1ccn(-c2ccccc2F)n1	PfG6PD inh 104 | PfGluPho conf 102 | Diaphorase 10uM 97 | Diaphorase 30uM 78
CC(=O)c1c(C)[nH]c(C2=NNC(=NC(C)(C)C)SC2)c1C	none
Cc1ccc(/C=C/C(=O)N2CC(C)CC(C)C2)o1 (stereo not drawn)	PfG6PD inh 72 | PfGluPho conf inactive
O=C1C(=Cc2cccc(O)c2O)SC(=S)N1CCCN1CCOCC1	PfG6PD inh 70 (no result: Diaphorase inh, TbHK1 inh, G6PDH CS, HKDC1 inh) | PfGluPho conf 50 | Diaphorase 10uM inactive | Diaphorase 30uM inactive
Cc1ccc(/C=C/C(=O)N2CCN(S(=O)(=O)/C=C/c3ccccc3)CC2)o1	PfG6PD inh 63 (no result: Diaphorase inh, G6PDH CS) | PfGluPho conf inactive
N#Cc1ccc2sn(-c3ccccc3)c(=O)c2c1	PfG6PD inh 126 (no result: Diaphorase inh, TbHK1 inh, G6PDH CS, HKDC1 inh) | PfGluPho conf 107 | Diaphorase 10uM inactive | Diaphorase 30uM inactive
CCOc1ccccc1-n1c(=S)sc2c(=O)n(-c3ccccc3)c(=S)[nH]c21	PfG6PD inh 73 | PfGluPho conf inactive
CC(C)c1ccc(NC(=O)c2cccc(Br)c2)cc1	PfG6PD inh 68 | PfGluPho conf inactive
COc1ccc(NC(=O)NC2(C(=O)N3CCCC(C)C3)CCCCC2)cc1 (stereo not drawn)	none (no result: Diaphorase inh, TbHK1 inh, G6PDH CS)
Nc1nc(NCc2ccccc2Cl)n(-c2ccccc2)n1	none (no result: Diaphorase inh, TbHK1 inh, G6PDH CS)
COCCN(C(=O)COC(=O)c1ccc2c(c1)OCO2)c1c(N)n(Cc2ccccc2)c(=O)[nH]c1=O	none (no result: Diaphorase inh, TbHK1 inh, G6PDH CS, HKDC1 inh)
Cc1ccc(N)cc1O	PfG6PD inh 65 (no result: Diaphorase inh, TbHK1 inh, G6PDH CS) | PfGluPho conf inactive
CCOc1ccc(NC(=O)Nc2ccc3nsnc3c2)cc1	none
O=C(O)c1ccc(NC2=C/C(=N/S(=O)(=O)c3cccs3)c3ccccc3C2=O)cc1	PfG6PD inh 106 (no result: Diaphorase inh, TbHK1 inh, G6PDH CS, HKDC1 inh) | PfGluPho conf 101 | Diaphorase 10uM 85 | Diaphorase 30uM 84
Cc1ccc([C@H]2C[C@@H](O)[C@H](n3cc(-c4ccc(F)cc4)nn3)CN2Cc2cccs2)cc1	none (no result: Diaphorase inh, TbHK1 inh, G6PDH CS, HKDC1 inh)

Compound activity: PubChem, several laboratories
